Activity calls are given as the source filed them. The rule behind the calls is not given here.
Assays:
[1] = Drug metabolism in human liver microsome at 10 uM after 30 mins by LC-MS analysis; assay type: ADME; conditions: liver microsomes, read-out: Drug metabolism
[2] = Drug metabolism in mouse liver microsome at 10 uM after 30 mins by LC-MS analysis; assay type: ADME; conditions: liver microsomes, read-out: Drug metabolism
[3] = Inhibition of WNT signaling in human 7dF3 cells preincubated at 20 uM for 2 hrs before beta-estradiol addition measured after 24 hrs by luciferase reporter assay; assay type: cell-based
[4] = Cytotoxicity against human 7dF3 cells; assay type: cell-based
[5] = cells; assay type: cell-based; conditions: Homo sapiens, 7dF3
[6] = Dissociation constant, pKa of the compound; assay type: physicochemical
[7] = Inhibition of WNT signaling in human T-Rex HEK293 Tet-O cells harboring constitutively active deltaN-LRP6 after 4 days by luciferase reporter assay; assay type: cell-based; conditions: HEK293, 96 h
Method in brief: (§1)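 HEK293 T-Rex Tet-O cells stably carrying TCF-firefly luciferase-IRES-GFP reporter plus Tet-inducible cDNA (ΔN-LRP6, Dvl2, Axin-GID, ΔN-β-catenin or VP16-TCF4) introduced by FLP-FRT recombination; seeded from frozen at 40 000/well; day 3 compound added, eight concentrations 30 μM to 14 nM (final), with doxycycline hyclate; day 4 cells lysed, firefly luciferase luminescence read.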

[8] = Inhibition of WNT signaling in human T-Rex HEK293 Tet-O cells harboring Dvl2 after 4 days by luciferase reporter assay; assay type: cell-based; conditions: HEK293, 96 h; method in brief: as §1
[9] = Inhibition of WNT signaling in human T-Rex HEK293 Tet-O cells harboring dominant negative form of Axin GSK3beta-interacting domain after 4 days by luciferase reporter assay; assay type: cell-based; conditions: HEK293, 96 h; method in brief: as §1
[10] = Inhibition of WNT signaling in human T-Rex HEK293 Tet-O cells harboring degradation resistant form of beta-catenin after 4 days by luciferase reporter assay; assay type: cell-based; conditions: HEK293, 96 h; method in brief: as §1
[11] = Inhibition of WNT signaling in human T-Rex HEK293 Tet-O cells harboring constitutively active VP16-TCF in absence of beta-catenin after 4 days by luciferase reporter assay; assay type: cell-based; conditions: HEK293, 96 h; method in brief: as §1
[12] = Aqueous solubility of the compound; assay type: physicochemical; conditions: buffer
[13] = Apparent permeability in human Caco2 cells after 2 hrs by LC-MS/MS analysis; assay type: ADME, cell-based, Caco-2; conditions: caco-2, 2 h
[14] = target: Voltage-gated inwardly rectifying potassium channel KCNH2 (Homo sapiens, UniProt Q12809); assay: Inhibition of human ERG
[15] = target: Cytochrome P450 2C9 (Homo sapiens, UniProt P11712); assay: Inhibition of CYP2C9 (unknown origin); assay type: ADME; conditions: human
[16] = target: T1, Cytochrome P450 1A2 (Homo sapiens, UniProt P05177); assay: Inhibition of CYP1A2 (unknown origin); assay type: ADME
T1 sequence (P05177 whole entry): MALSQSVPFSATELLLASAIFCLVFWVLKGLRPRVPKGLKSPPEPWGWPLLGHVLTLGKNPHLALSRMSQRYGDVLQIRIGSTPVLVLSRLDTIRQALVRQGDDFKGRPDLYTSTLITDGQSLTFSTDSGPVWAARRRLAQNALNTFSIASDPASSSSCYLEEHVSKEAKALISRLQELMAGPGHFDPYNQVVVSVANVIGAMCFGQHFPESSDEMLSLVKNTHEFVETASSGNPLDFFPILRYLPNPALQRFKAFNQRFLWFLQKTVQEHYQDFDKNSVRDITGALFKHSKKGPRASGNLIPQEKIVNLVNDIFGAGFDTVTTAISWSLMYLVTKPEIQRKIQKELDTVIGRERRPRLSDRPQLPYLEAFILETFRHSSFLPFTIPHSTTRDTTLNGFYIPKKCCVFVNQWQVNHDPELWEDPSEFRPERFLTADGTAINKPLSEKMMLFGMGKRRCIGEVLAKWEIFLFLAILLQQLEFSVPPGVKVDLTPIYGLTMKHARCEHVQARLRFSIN

[17] = target: T2, Cytochrome P450 2C8 (Homo sapiens, UniProt P10632); assay: Inhibition of CYP2C8 (unknown origin); assay type: ADME
T2 sequence (P10632 whole entry): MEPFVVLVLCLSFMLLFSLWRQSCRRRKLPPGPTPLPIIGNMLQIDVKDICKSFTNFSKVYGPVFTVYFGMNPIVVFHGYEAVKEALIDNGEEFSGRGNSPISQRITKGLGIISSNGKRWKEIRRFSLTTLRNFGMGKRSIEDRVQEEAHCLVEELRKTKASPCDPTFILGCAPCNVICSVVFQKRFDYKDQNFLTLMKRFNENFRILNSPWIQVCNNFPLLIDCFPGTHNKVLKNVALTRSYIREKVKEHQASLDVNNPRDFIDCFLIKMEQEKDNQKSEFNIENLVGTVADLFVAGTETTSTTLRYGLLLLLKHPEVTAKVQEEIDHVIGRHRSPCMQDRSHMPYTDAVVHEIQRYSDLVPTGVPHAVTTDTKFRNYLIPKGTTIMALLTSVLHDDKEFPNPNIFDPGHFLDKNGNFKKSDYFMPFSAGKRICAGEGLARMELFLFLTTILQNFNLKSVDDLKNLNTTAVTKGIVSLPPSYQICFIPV

[18] = target: Cytochrome P450 3A4 (Homo sapiens, UniProt P08684); assay: Inhibition of CYP3A4 (unknown origin); assay type: ADME
[19] = target: Cytochrome P450 2C19 (Homo sapiens, UniProt P33261); assay: Inhibition of CYP2C19 (unknown origin); assay type: ADME
[20] = target: Cytochrome P450 2D6 (Homo sapiens, UniProt P10635); assay: Inhibition of CYP2D6 (unknown origin); assay type: ADME
Cytochrome P450 2D6, sequence (P10635 whole entry): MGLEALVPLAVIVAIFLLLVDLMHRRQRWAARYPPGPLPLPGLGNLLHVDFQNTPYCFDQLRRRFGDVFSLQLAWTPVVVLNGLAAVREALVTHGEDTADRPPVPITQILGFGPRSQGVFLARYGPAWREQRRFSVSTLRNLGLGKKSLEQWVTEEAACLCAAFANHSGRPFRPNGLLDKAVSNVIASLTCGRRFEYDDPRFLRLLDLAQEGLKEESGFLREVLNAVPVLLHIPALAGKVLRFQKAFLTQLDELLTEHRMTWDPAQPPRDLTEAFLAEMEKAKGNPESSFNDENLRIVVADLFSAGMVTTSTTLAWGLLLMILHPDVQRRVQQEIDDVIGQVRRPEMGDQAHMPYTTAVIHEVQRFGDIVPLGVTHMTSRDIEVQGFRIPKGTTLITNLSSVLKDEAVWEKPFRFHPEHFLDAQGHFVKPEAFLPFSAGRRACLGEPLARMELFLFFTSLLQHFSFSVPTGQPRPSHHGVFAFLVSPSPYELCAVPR

Voltage-gated inwardly rectifying potassium channel KCNH2, sequence (Q12809 whole entry): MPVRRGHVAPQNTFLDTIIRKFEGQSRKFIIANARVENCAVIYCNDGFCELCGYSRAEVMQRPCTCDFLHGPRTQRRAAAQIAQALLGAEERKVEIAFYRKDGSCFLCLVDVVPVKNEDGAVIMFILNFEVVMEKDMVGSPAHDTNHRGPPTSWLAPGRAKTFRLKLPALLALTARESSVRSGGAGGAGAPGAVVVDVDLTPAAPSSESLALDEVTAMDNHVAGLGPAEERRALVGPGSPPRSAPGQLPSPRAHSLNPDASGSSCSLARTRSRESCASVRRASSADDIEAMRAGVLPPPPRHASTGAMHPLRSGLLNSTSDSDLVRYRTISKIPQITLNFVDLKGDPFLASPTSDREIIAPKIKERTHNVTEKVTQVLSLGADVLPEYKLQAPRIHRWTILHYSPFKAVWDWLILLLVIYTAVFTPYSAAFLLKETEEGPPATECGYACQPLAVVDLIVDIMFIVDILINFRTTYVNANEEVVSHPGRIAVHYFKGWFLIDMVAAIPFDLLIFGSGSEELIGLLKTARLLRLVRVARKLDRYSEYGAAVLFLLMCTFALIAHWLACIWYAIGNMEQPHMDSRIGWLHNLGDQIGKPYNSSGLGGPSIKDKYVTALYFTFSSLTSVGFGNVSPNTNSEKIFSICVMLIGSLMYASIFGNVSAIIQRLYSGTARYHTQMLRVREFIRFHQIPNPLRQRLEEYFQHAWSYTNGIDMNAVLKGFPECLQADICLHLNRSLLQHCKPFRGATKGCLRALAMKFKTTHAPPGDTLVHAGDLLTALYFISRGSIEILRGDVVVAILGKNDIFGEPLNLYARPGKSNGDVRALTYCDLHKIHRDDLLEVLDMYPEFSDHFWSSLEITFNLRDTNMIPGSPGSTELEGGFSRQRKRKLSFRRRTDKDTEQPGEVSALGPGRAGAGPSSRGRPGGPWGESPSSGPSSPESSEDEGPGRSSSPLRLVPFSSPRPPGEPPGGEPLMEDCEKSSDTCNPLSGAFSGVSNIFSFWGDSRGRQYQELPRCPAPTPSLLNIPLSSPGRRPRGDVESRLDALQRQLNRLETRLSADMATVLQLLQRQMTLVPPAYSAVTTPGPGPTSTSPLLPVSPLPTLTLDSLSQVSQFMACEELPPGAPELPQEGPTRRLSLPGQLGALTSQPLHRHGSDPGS
Cytochrome P450 2C19, sequence (P33261 whole entry): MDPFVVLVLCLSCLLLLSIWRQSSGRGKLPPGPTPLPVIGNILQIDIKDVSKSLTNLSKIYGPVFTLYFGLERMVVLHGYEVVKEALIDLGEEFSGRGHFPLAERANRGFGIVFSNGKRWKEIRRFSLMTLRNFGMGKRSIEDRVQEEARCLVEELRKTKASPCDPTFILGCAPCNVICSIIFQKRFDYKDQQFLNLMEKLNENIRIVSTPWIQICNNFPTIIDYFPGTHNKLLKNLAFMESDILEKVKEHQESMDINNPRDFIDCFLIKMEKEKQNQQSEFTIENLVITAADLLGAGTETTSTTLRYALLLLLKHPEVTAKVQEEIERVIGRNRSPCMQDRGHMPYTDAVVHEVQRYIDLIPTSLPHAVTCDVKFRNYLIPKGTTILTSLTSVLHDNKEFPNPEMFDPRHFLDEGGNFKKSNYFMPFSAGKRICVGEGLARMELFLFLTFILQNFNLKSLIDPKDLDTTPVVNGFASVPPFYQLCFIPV
Cytochrome P450 2C9, sequence (P11712 whole entry): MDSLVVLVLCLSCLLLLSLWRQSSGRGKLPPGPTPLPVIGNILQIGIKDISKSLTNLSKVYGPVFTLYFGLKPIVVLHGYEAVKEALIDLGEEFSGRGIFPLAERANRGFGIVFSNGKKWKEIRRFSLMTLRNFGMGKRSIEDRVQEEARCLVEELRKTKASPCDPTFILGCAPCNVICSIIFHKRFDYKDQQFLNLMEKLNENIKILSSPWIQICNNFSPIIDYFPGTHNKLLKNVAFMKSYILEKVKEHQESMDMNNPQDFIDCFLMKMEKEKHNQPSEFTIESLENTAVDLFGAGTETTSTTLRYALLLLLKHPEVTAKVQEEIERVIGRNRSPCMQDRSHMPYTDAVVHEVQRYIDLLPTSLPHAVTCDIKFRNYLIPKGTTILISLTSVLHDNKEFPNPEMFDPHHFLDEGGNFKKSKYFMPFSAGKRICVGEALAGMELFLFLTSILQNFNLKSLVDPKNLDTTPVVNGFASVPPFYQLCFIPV
Cytochrome P450 3A4, sequence (P08684 whole entry): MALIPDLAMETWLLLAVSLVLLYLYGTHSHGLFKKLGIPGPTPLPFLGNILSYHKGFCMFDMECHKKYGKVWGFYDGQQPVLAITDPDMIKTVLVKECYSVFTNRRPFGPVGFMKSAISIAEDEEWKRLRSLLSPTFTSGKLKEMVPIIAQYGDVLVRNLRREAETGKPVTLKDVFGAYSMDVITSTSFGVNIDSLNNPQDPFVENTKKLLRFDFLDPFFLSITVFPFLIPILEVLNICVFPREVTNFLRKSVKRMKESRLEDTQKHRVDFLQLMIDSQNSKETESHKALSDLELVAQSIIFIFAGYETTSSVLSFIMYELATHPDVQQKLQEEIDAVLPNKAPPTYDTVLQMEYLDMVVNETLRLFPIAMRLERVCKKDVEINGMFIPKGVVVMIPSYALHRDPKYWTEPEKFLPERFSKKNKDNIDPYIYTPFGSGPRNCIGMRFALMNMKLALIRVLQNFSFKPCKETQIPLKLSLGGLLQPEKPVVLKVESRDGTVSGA

- metabolised at 0.5 h, 10 µM [1]: 22%
- metabolised at 0.5 h, 10 µM [2]: 41%
- IC50 [5]: 1.76 µM
- pKa [6]: 3.5
- IC50 [7]: 0.91 µM
- IC50 [8]: 1.2 µM
- IC50 [9]: 1.5 µM
- IC50 [10]: 2.73 µM
- IC50 [11]: 7.61 µM
- solubility [12]: > 1000 µg/mL
- Papp [13]: 36 ×10⁻⁶ cm/s
- inhibition (INH) [15]: Not Active
- inhibition (INH) [16]: Not Active
- inhibition (INH) [17]: Not Active
- IC50 [18]: 7 µM
- inhibition (INH) [19]: Not Active
- inhibition (INH) [20]: Not Active
SMILES: NC(=O)C1CCN(c2c(Cl)cncc2Cl)CC1
- inhibition [3]: Active
- Activity [4]: Non-toxic
- IC50 [14]: > 10 µM

Reference: ChEMBL document CHEMBL3407438, “Discovery of potent, orally bioavailable, small-molecule inhibitors of WNT signaling from a cell-based pathway screen” (J Med Chem, 2015)
